# Assay outcomes from PubChem.
# PPC-1+TRAIL kill = PPC-1 cancer cell killing with TRAIL present; PPC-1 cells + TRAIL, ATPLite viability luminescence; cell killing (% activity), % at 4 µM or 5 µM; hit rate 0.41% among 220,000;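 active means cell killing above 50% in the first pass at 4 µM, then a duplicate retest at 5 µM averaging 50% or more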;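 further: plate controls were cells with TRAIL plus DMSO for no effect and medium-only wells lacking cells for full effect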
# C8 TRAIL sens = sensitizes caspase-8 expressing cells to TRAIL; hit rate 1% among 360,000; inhibition (viability loss, TRAIL sensitization), % at 10 µM; NB7+C8 cells + TRAIL, ATPlite viability luminescence;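 active means compounds causing at least 50% loss of cell viability in the single-dose screen, relative to plate controls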
# FLuc stim CS = affects firefly luciferase, flagging false hits in luciferase stimulation screens. P08659. ATPlite luciferase biochemical, luminescence, 10 min; 0 = ATP-free wells, 1 = DMSO control. activation factor at 10 µM. 200,000 tested, under 10 active. AID 1027;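 active means luciferase activation factor, scaled between plate controls, of at least 2 with compound at 10 µM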
# Target sequence (P08659 whole entry, looked up): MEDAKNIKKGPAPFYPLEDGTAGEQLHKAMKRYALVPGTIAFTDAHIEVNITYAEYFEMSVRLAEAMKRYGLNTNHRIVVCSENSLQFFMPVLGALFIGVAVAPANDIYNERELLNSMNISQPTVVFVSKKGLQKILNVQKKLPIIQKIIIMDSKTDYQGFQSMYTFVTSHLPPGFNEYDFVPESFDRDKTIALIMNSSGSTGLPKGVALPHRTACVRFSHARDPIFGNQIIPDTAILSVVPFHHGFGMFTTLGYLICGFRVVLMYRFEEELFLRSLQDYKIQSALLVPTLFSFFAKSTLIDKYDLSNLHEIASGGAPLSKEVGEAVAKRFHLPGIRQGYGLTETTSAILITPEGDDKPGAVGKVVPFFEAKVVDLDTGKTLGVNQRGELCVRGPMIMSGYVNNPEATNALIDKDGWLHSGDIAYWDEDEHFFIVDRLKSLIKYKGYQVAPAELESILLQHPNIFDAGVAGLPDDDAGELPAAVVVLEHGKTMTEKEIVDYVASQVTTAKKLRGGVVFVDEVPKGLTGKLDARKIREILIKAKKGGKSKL
#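 Material: Luciferase/luciferin reagent mix | Doses: Test compounds dosed from 2 mM stocks in 100% DMSO | Timing: 10 min incubation after luciferase reagent addition, room temperature | Measured by: Luminescence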
# STAT3 inh-1 = STAT3 signaling inhibition; inhibition, % at 5.5 µM; U3A cells, IL-6 STAT3-luciferase reporter, luminescence; host cell line lacks STAT1; hit rate 0.89% among 190,000; AID 862;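 active means inhibition above the mean inhibition across all screened compounds plus 3 SD, cut at about 44% in these data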;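 further: 0% = DMSO only wells and 100% = 100 µM nifuroxazide control wells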
# HSP90 inh = blocks HSP90-mediated luciferase refolding in reticulocyte lysate; inhibition, % at 5.6 µM; Rabbit reticulocyte lysate, luciferase refolding luminescence, 3 h; hit rate 0.91% among 290,000;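 active means inhibition above the screen-wide mean plus 3 SD, computed separately per campaign, cut at about 16% in these data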;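 further: 0% = DMSO wells and 100% = 60 µM geldanamycin wells; inhibitors lower the luminescence because luciferase stays unfolded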
# FLuc inhib CS = counter-screen for luciferase assay inhibitors: firefly luciferase inhibition; P08659; ATPLite firefly luciferase biochemical luminescence, 10 min; inhibition, % at 10 µM; hit rate 1.5% among 200,000; AID 1006;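 active means inhibition above about 50% when tested at 10 µM, limit read from the data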
# STAT3 inh-2 = STAT3 inhibition, confirmation assay; shares compounds with STAT3 inh-1; U3A cells, IL-6 STAT3 luciferase reporter, luminescence; cell line lacks STAT1; inhibition, % at 5.7 µM; hit rate 45% among 1,200; AID 1265;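 active means inhibition above the hit cutoff computed for the primary STAT3 screen, cut at about 44% in these data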;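 further: 0% = IL-6 plus DMSO and 100% = IL-6 plus nifuroxazide control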
# NFkB inh STAT3ct = inhibits NF-kappaB, counter-screen to STAT3 inhibitors; shares compounds with STAT3 inh-1; HEK293T NF-kB luciferase reporter, TNF-alpha induced; inhibition, % at 5.7 µM; hit rate 36% among 1,200; AID 1308;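 active means inhibition above the mean of solvent-only control wells plus 3 SD, cutoff set per campaign, cut at about 13% in these data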;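 further: 0% = TNF-alpha with DMSO and 100% = TNF-alpha with MG high control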
# STAT1 inh STAT3c = counter-screen for STAT3 inhibitors: STAT1 inhibition. shares compounds with STAT3 inh-1. NIH 3T3 STAT1-luciferase reporter, IFN-gamma induced, luminescence. inhibition, % at 5.7 µM. hit rate 27% among 1,200. AID 1317;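 active means inhibition above the mean plus 3 SD of solvent-only control wells, limit set per screening run, cut at about 16% in these data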;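 further: 0% = DMSO with IFN-gamma and 100% = nifuroxazide control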
# * marks the source's active call; other numbers are inactive results; / = no result shown. Compounds with a hit are over-represented: about 2.2% of the library has one in this group of screens.
SMILES,PPC-1+TRAIL kill,C8 TRAIL sens,FLuc stim CS,STAT3 inh-1,HSP90 inh,FLuc inhib CS,STAT3 inh-2,NFkB inh STAT3ct,STAT1 inh STAT3c
CC(NC(=O)COC(=O)Cc1cccs1)c1ccc(F)cc1 (stereo unspecified),/,0.4,/,/,/,/,/,/,/
Cc1cc(Cl)c(S(=O)(=O)N2CCSCC2)cc1OCC(=O)NC1CCCCC1,-1.1,28.4,1,67.0*,-2.8,-1.3,67.1*,15.3*,9.9
CCOC(=O)c1ccc(NC(=O)c2cccc(S(=O)(=O)N3CCOCC3)c2)cc1,2.9,39.3,1.1,58.1*,5.1,-5.8,36.8,3.3,-4.1
O=C(/C=C/Nc1ccc(F)cc1)c1cccs1,/,61.4*,/,51.3*,-1.9,/,-7.0,-11.5,-75.3
C/C(=N/NC(=O)c1cc(C(C)C)[nH]n1)c1cccs1,23.5,24.7,0.3,51.1*,5.9,70.3*,7.3,-25.6,-64.3
CC(=O)c1c(C)[nH]c(C(=O)CSc2nc3ccccc3n2C)c1C,-6.9,15.4,1,50.3*,-1.0,-3.5,41.5,-1.3,8.0
Cc1ccc(OCC(=O)c2cc(C)n(-c3ccccc3)c2C)c([N+](=O)[O-])n1,-2.4,27.6,0.8,60.6*,0.9,18.4,44.6*,14.7*,3.0
CN(C(=O)c1ccco1)c1nnc(C23CC4CC(CC(C4)C2)C3)s1,1.6,-12.5,0.8,-34.5,-0.1,21.3,/,/,/
Clc1ccc(-c2cn3nc4c(nc3n2)CCCC4)cc1,3.8,28.6,0.4,51.3*,7.9,59.0*,42.2,-11.5,-77.9
NC(Cc1ccc(C(F)(F)F)cc1)c1csc(Nc2cc(NCc3ccco3)ncn2)n1 (stereo unspecified),/,17.0,/,/,/,/,/,/,/
COC(=O)c1ccc(-c2nc3ccc(C)cc3o2)cc1,19.0,48.3,0.7,67.7*,10.7,31.7,42.8,-30.2,-81.6
Cc1cc(=O)[nH]c(-c2ccc(C(F)(F)F)cc2)n1,13.9,-10.9,/,/,5.4,/,/,/,/
CC(C)COc1ccc(-c2nnc(-c3ccco3)o2)cc1,15.6,30.1,0.4,63.2*,8.2,60.3*,42.1,-2.6,-52.5
O=C(Nc1ccccc1OC(F)F)c1ccc(N2CCCC2=O)cc1,/,4.2,/,/,/,/,/,/,/
Nc1c(C(=O)NC2CCCCC2)nsc1C(=O)OCC(=O)NC1CCCCC1,3.2,27.5,1,51.1*,0.1,1.2,54.3*,12.0,0.1
O=C(Nc1cccnc1)c1ccc(CN2CCc3ccccc3C2)cc1,8.8,13.2,1.1,47.0*,2.4,-5.9,37.3,9.0,4.1
Fc1ccc(-c2nnc(-c3ccc(Cl)cc3Cl)o2)cc1,/,85.9*,0.1,70.4*,0.1,89.4*,36.8,5.7,-65.5
O=C(CSC1=NCCS1)Nc1ccnc2ccccc12,-3.7,37.9,1.1,64.2*,4.4,-6.9,74.7*,20.8*,24.1*
CN(C)C1CN(Cc2cn(Cc3ccc(Cl)cc3)nn2)S(=O)(=O)C1 (stereo unspecified),/,-23.2,/,/,/,/,/,/,/
CCn1cc([N+](=O)[O-])c(C(=O)Nc2nc(-c3ccc(C)c(C)c3)c(C)s2)n1,4.9,-6.0,1,44.9*,1.0,-4.2,42.0,-8.9,0.8
Cc1ccc(O)c(C2=Nc3ccccc3N=C(c3cccs3)C2)c1,14.2,-7.8,1.1,-5.9,0.2,-5.9,/,/,/
CN=c1scc(C)n1/N=C/c1ccc2c(c1)OCO2,33.7,60.8*,0.4,48.9*,10.9,57.5*,13.6,-22.3,-130.2
CC(C)n1c(=O)c2ccccc2n1Cc1cn(Cc2cccs2)nn1,/,2.6,/,/,/,/,/,/,/
Cc1cccc(/C=C/C(=O)c2ccc([N+](=O)[O-])o2)c1,/,32.7,/,/,/,/,/,/,/
Cc1cccc(Cn2c(NCCO)nc3c2c(=O)n(C)c(=O)n3C)c1,11.8,15.7,1,52.0*,-0.4,2.6,34.7,9.6,19.6*
SMILES,PPC-1+TRAIL kill,C8 TRAIL sens,FLuc stim CS,STAT3 inh-1,HSP90 inh,FLuc inhib CS,STAT3 inh-2,NFkB inh STAT3ct,STAT1 inh STAT3c
Cc1ccc(C)c(N=Nc2ccc(O)c3ncccc23)c1,6.0,30.2,0.6,46.0*,2.4,41.5,-22.6,-21.5,-41.0
COc1ccc(CN2CCN(Cc3ccccc3F)CC2)cc1OC,/,10.0,/,/,1.0,/,/,/,/
Cc1ccc(-c2nc3cc(C)ccc3o2)cc1,31.3,53.8*,0.1,83.8*,13.0,92.2*,37.9,40.0*,3.3
CCN(CC)c1ccc(C(=O)OCC(=O)Nc2ccc3[nH]c(=O)[nH]c3c2)cc1,18.1,-2.7,1,-1.7,0.7,-1.6,/,/,/
O=C(CSc1ncccc1-c1nc2ccccc2[nH]1)NC1CC1,3.5,10.8,1,16.4,0.6,0.6,/,/,/
CCc1ccc2nc(N(CCCN(C)C)C(=O)c3ccc(S(=O)(=O)N(C)C4CCCCC4)cc3)sc2c1,/,45.0,/,/,9.1,/,/,/,/
c1ccc(-c2noc(-c3ccc4ccccc4c3)n2)cc1,21.8,54.9*,0.3,56.7*,12.9,68.5*,0.0,10.8,-88.7
CC(=O)c1c(C)[nH]c(C(=O)OCc2ccc(F)cc2Cl)c1C,25.9,15.9,1,48.2*,2.4,0.6,53.6*,1.5,6.3
CCn1c2ccccc2c2nnc(SCc3cc(=O)n4ccsc4n3)nc21,23.0,/,1,/,/,-4.3,/,/,/
CC(C)COC(=O)c1ccc2c(c1O)C(=O)c1ccccc1C2=O,35.6,56.8*,0.6,46.4*,14.3,39.3,15.9,-27.1,-95.2
C=CC[n+]1c(/C=C2\C=Cc3cc(C)ccc3N2CC)ccc2ccccc21,42.9,47.7,0.9,88.5*,-0.1,9.6,87.7*,50.2*,26.4*
COC(=O)c1nn(-c2ccc(-c3ccccc3)cc2)cc1O,6.7,58.1*,0.2,73.7*,12.6,80.1*,34.7,-3.0,-2.2
Cc1cc(Cl)c(S(=O)(=O)N2CCCCCC2)cc1OCC(=O)NC1CCCCC1,10.2,3.0,1.1,82.0*,-3.4,-7.3,82.7*,30.5*,16.5*
O=C(COc1ccc(Br)cc1Br)NC1CCCC1,19.5,35.5,0.9,49.2*,-1.8,6.8,52.9*,-1.7,-43.4
Cc1cc(NC(=O)Cc2ccccc2)c2ccccc2n1,14.0,36.6,1,71.7*,1.6,-0.4,69.1*,22.2*,25.0*
Nc1cc(=O)[nH]c(SCC(=O)Nc2ccc(N3CCCCC3)cc2)n1,/,-20.0,/,/,/,/,/,/,/
